Values joined by “and” are separate entries in the source; they are usually repeats but may differ in a detail not shown here. Equal entries are not always repeated.
System: HEK-293T
Experiment: Multiplex assay against HEK293T;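 for Population Tubulin-Different-Phenotype (%): share of the cells with healthy nuclei that show this phenotype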
Type: toxicity, cell-based
Details: human
Procedure, shortened: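 Compound was added to live cells that had been stained at seeding with Hoechst33342, BioTracker Green Microtubule Cytoskeleton Dye, MitoTracker Red and Annexin V Alexa Fluor 680, and imaging followed on a CQ1 microscope at 37°C and 5% CO2. CellPathfinder machine-learning gating divided cells into Hoechst high-intensity objects or normal cells, normal cells into healthy, pyknosed or fragmented nuclei, and pyknosed cells into mitotic or apoptotic. Tubulin, mitochondrial-mass and membrane-permeability phenotypes are per cents of healthy-nucleus cells.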

[1] = 12 h, 1 µM, compound concentration 1 uM, replicate 1
[2] = 12 h, 1 µM, compound concentration 1 uM, replicate 2
[3] = 12 h, 10 µM, compound concentration 10 uM, replicate 1
[4] = 12 h, 10 µM, compound concentration 10 uM, replicate 2
[5] = 24 h, 1 µM, compound concentration 1 uM, replicate 1
[6] = 24 h, 1 µM, compound concentration 1 uM, replicate 2
[7] = 24 h, 10 µM, compound concentration 10 uM, replicate 1
[8] = 24 h, 10 µM, compound concentration 10 uM, replicate 2
[9] = 48 h, 1 µM, compound concentration 1 uM, replicate 1
[10] = 48 h, 1 µM, compound concentration 1 uM, replicate 2
[11] = 48 h, 10 µM, compound concentration 10 uM, replicate 1
[12] = 48 h, 10 µM, compound concentration 10 uM, replicate 2

SMILES: CN(C)CC#Cc1ccc(OCCCc2sc(N3CCc4cccc(C(=O)Nc5nc6ccccc6s5)c4C3)nc2C(=O)O)c(F)c1 [A-1155463]
- Population Apoptotic (%) [1]: 33%
- Population Fragmented Nuclei (%) [1]: 12%
- Population Healthy Nuclei (%) [1]: 42%
- Population Hoechst High Intensity Objects (%) [1]: 11%
- Population Membrane Permeable-Phenotype (%) [1]: 2%
- Population Mitochondria Different-Phenotype (%) [1]: 68%
- Population Mitotic Cells (%) [1]: 66%
- Population Normal (%) [1]: 88%
- Population Pyknosed Nuclei (%) [1]: 45%
- Population Tubulin-Different-Phenotype (%) [1]: 40%
- Total Cell Count [1]: 278
- Population Apoptotic (%) [2]: 15%
- Population Fragmented Nuclei (%) [2]: 4%
- Population Healthy Nuclei (%) [2]: 44%
- Population Hoechst High Intensity Objects (%) [2]: 3%
- Population Membrane Permeable-Phenotype (%) [2]: 6%
- Population Mitochondria Different-Phenotype (%) [2]: 17%
- Population Mitotic Cells (%) [2]: 84%
- Population Normal (%) [2]: 96%
- Population Pyknosed Nuclei (%) [2]: 50%
- Population Tubulin-Different-Phenotype (%) [2]: 17%
- Total Cell Count [2]: 177
- Population Apoptotic (%) [3]: 40%
- Population Fragmented Nuclei (%) [3]: 8%
- Population Healthy Nuclei (%) [3]: 41%
- Population Hoechst High Intensity Objects (%) [3]: 10%
- Population Membrane Permeable-Phenotype (%) [3]: 13%
- Population Mitochondria Different-Phenotype (%) [3]: 63%
- Population Mitotic Cells (%) [3]: 59%
- Population Normal (%) [3]: 89%
- Population Pyknosed Nuclei (%) [3]: 49%
- Population Tubulin-Different-Phenotype (%) [3]: 64%
- Total Cell Count [3]: 288
- Population Apoptotic (%) [4]: 18%
- Population Fragmented Nuclei (%) [4]: 20%
- Population Healthy Nuclei (%) [4]: 39%
- Population Hoechst High Intensity Objects (%) [4]: 7%
- Population Membrane Permeable-Phenotype (%) [4]: 10%
- Population Mitochondria Different-Phenotype (%) [4]: 17%
- Population Mitotic Cells (%) [4]: 81%
- Population Normal (%) [4]: 92%
- Population Pyknosed Nuclei (%) [4]: 39%
- Population Tubulin-Different-Phenotype (%) [4]: 26%
- Total Cell Count [4]: 263
- Population Apoptotic (%) [5]: 48%
- Population Fragmented Nuclei (%) [5]: 11%
- Population Healthy Nuclei (%) [5]: 38%
- Population Hoechst High Intensity Objects (%) [5]: 14%
- Population Membrane Permeable-Phenotype (%) [5]: 4%
- Population Mitochondria Different-Phenotype (%) [5]: 54%
- Population Mitotic Cells (%) [5]: 51%
- Population Normal (%) [5]: 85%
- Population Pyknosed Nuclei (%) [5]: 50%
- Population Tubulin-Different-Phenotype (%) [5]: 37%
- Total Cell Count [5]: 286
- Population Apoptotic (%) [6]: 10%
- Population Fragmented Nuclei (%) [6]: 4%
- Population Healthy Nuclei (%) [6]: 56%
- Population Hoechst High Intensity Objects (%) [6]: 2%
- Population Membrane Permeable-Phenotype (%) [6]: 17%
- Population Mitochondria Different-Phenotype (%) [6]: 7%
- Population Mitotic Cells (%) [6]: 89%
- Population Normal (%) [6]: 97%
- Population Pyknosed Nuclei (%) [6]: 39%
- Population Tubulin-Different-Phenotype (%) [6]: 24%
- Total Cell Count [6]: 220
- Population Apoptotic (%) [7]: 42%
- Population Fragmented Nuclei (%) [7]: 12%
- Population Healthy Nuclei (%) [7]: 43%
- Population Hoechst High Intensity Objects (%) [7]: 10%
- Population Membrane Permeable-Phenotype (%) [7]: 14%
- Population Mitochondria Different-Phenotype (%) [7]: 35%
- Population Mitotic Cells (%) [7]: 57%
- Population Normal (%) [7]: 89%
- Population Pyknosed Nuclei (%) [7]: 44%
- Population Tubulin-Different-Phenotype (%) [7]: 54%
- Total Cell Count [7]: 298
- Population Apoptotic (%) [8]: 24%
- Population Fragmented Nuclei (%) [8]: 19%
- Population Healthy Nuclei (%) [8]: 52%
- Population Hoechst High Intensity Objects (%) [8]: 3%
- Population Membrane Permeable-Phenotype (%) [8]: 20%
- Population Mitochondria Different-Phenotype (%) [8]: 13%
- Population Mitotic Cells (%) [8]: 75%
- Population Normal (%) [8]: 96%
- Population Pyknosed Nuclei (%) [8]: 28%
- Population Tubulin-Different-Phenotype (%) [8]: 48%
- Total Cell Count [8]: 287
- Population Apoptotic (%) [9]: 33%
- Population Fragmented Nuclei (%) [9]: 16%
- Population Healthy Nuclei (%) [9]: 35%
- Population Hoechst High Intensity Objects (%) [9]: 17%
- Population Membrane Permeable-Phenotype (%) [9]: 9%
- Population Mitochondria Different-Phenotype (%) [9]: 30%
- Population Mitotic Cells (%) [9]: 66%
- Population Normal (%) [9]: 82%
- Population Pyknosed Nuclei (%) [9]: 48%
- Population Tubulin-Different-Phenotype (%) [9]: 37%
- Total Cell Count [9]: 322
- Population Apoptotic (%) [10]: 5%
- Population Fragmented Nuclei (%) [10]: 7%
- Population Healthy Nuclei (%) [10]: 78%
- Population Hoechst High Intensity Objects (%) [10]: 4%
- Population Membrane Permeable-Phenotype (%) [10]: 19%
- Population Mitochondria Different-Phenotype (%) [10]: 4%
- Population Mitotic Cells (%) [10]: 94%
- Population Normal (%) [10]: 95%
- Population Pyknosed Nuclei (%) [10]: 13%
- Population Tubulin-Different-Phenotype (%) [10]: 26%
- Total Cell Count [10]: 397
- Population Apoptotic (%) [11]: 40%
- Population Fragmented Nuclei (%) [11]: 15%
- Population Healthy Nuclei (%) [11]: 56%
- Population Hoechst High Intensity Objects (%) [11]: 11%
- Population Membrane Permeable-Phenotype (%) [11]: 30%
- Population Mitochondria Different-Phenotype (%) [11]: 13%
- Population Mitotic Cells (%) [11]: 59%
- Population Normal (%) [11]: 88%
- Population Pyknosed Nuclei (%) [11]: 28%
- Population Tubulin-Different-Phenotype (%) [11]: 52%
- Total Cell Count [11]: 390
- Population Apoptotic (%) [12]: 8%
- Population Healthy Nuclei (%) [12]: 65%
- Population Hoechst High Intensity Objects (%) [12]: 3%
- Population Membrane Permeable-Phenotype (%) [12]: 43%
- Population Mitochondria Different-Phenotype (%) [12]: 2%
- Population Mitotic Cells (%) [12]: 91%
- Population Normal (%) [12]: 96%
- Population Pyknosed Nuclei (%) [12]: 19%
- Population Tubulin-Different-Phenotype (%) [12]: 48%
- Total Cell Count [12]: 365

SMILES: NC(=O)Nc1cc(-c2cccc(F)c2)sc1C(=O)N[C@H]1CCCNC1 [AZD-7762]
- Population Fragmented Nuclei (%) [1]: 18%
- Population Healthy Nuclei (%) [1]: 54%
- Population Hoechst High Intensity Objects (%) [1]: 13%
- Population Mitochondria Different-Phenotype (%) [1]: 5%
- Population Normal (%) [1]: 86%
- Population Pyknosed Nuclei (%) [1]: 26%
- Population Tubulin-Different-Phenotype (%) [1]: 3%
- Total Cell Count [1]: 661
- Population Apoptotic (%) [2]: 18%
- Population Fragmented Nuclei (%) [2]: 6%
- Population Healthy Nuclei (%) [2]: 73%
- Population Hoechst High Intensity Objects (%) [2]: 5%
- Population Membrane Permeable-Phenotype (%) [2]: 5%
- Population Mitochondria Different-Phenotype (%) [2]: 20%
- Population Mitotic Cells (%) [2]: 81%
- Population Normal (%) [2]: 94%
- Population Pyknosed Nuclei (%) [2]: 19%
- Population Tubulin-Different-Phenotype (%) [2]: 25%
- Total Cell Count [2]: 1132
- Population Fragmented Nuclei (%) [3]: 28% and 23%
- Population Hoechst High Intensity Objects (%) [3]: 18% and 14%
- Population Membrane Permeable-Phenotype (%) [3]: 5% and 4%
- Population Normal (%) [3]: 81% and 85%
- Population Pyknosed Nuclei (%) [3]: 59% and 21%
- Population Apoptotic (%) [4]: 27% and 9%
- Population Fragmented Nuclei (%) [4]: 8% and 10%
- Population Healthy Nuclei (%) [4]: 28% and 66%
- Population Hoechst High Intensity Objects (%) [4]: 4% and 2%
- Population Membrane Permeable-Phenotype (%) [4]: 0% and 3%
- Population Mitochondria Different-Phenotype (%) [4]: 30% and 18%
- Population Mitotic Cells (%) [4]: 72% and 90%
- Population Normal (%) [4]: 95% and 97%
- Population Pyknosed Nuclei (%) [4]: 63% and 22%
- Population Tubulin-Different-Phenotype (%) [4]: 14% and 21%
- Population Apoptotic (%) [5]: 19%
- Population Fragmented Nuclei (%) [5]: 18%
- Population Healthy Nuclei (%) [5]: 42%
- Population Hoechst High Intensity Objects (%) [5]: 12%
- Population Membrane Permeable-Phenotype (%) [5]: 9%
- Population Mitochondria Different-Phenotype (%) [5]: 7%
- Population Mitotic Cells (%) [5]: 80%
- Population Normal (%) [5]: 87%
- Population Pyknosed Nuclei (%) [5]: 38%
- Population Tubulin-Different-Phenotype (%) [5]: 14%
- Total Cell Count [5]: 632
- Population Apoptotic (%) [6]: 35%
- Population Fragmented Nuclei (%) [6]: 8%
- Population Healthy Nuclei (%) [6]: 39%
- Population Hoechst High Intensity Objects (%) [6]: 6%
- Population Membrane Permeable-Phenotype (%) [6]: 8%
- Population Mitochondria Different-Phenotype (%) [6]: 33%
- Population Mitotic Cells (%) [6]: 64%
- Population Normal (%) [6]: 93%
- Population Pyknosed Nuclei (%) [6]: 51%
- Population Tubulin-Different-Phenotype (%) [6]: 62%
- Total Cell Count [6]: 1019
- Population Apoptotic (%) [7]: 26% and 66%
- Population Fragmented Nuclei (%) [7]: 22% and 33%
- Population Hoechst High Intensity Objects (%) [7]: 13% and 14%
- Population Membrane Permeable-Phenotype (%) [7]: 8% and 0%
- Population Mitotic Cells (%) [7]: 73% and 33%
- Population Normal (%) [7]: 86% and 85%
- Population Pyknosed Nuclei (%) [7]: 36% and 58%
- Population Tubulin-Different-Phenotype (%) [7]: 36% and 50%
- Population Apoptotic (%) [8]: 52% and 23%
- Population Fragmented Nuclei (%) [8]: 12% and 17%
- Population Hoechst High Intensity Objects (%) [8]: 6% and 5%
- Population Membrane Permeable-Phenotype (%) [8]: 10%
- Population Mitochondria Different-Phenotype (%) [8]: 20% and 48%
- Population Mitotic Cells (%) [8]: 47% and 76%
- Population Normal (%) [8]: 93% and 95%
- Population Pyknosed Nuclei (%) [8]: 80% and 47%
- Population Tubulin-Different-Phenotype (%) [8]: 30% and 63%
- Population Apoptotic (%) [11]: 75%
- Population Fragmented Nuclei (%) [11]: 43%
- Population Healthy Nuclei (%) [11]: 3%
- Population Hoechst High Intensity Objects (%) [11]: 21%
- Population Membrane Permeable-Phenotype (%) [11]: 0%
- Population Mitochondria Different-Phenotype (%) [11]: 100%
- Population Mitotic Cells (%) [11]: 25%
- Population Normal (%) [11]: 78%
- Population Pyknosed Nuclei (%) [11]: 53%
- Population Tubulin-Different-Phenotype (%) [11]: 0%
- Total Cell Count [11]: 191
- Population Fragmented Nuclei (%) [12]: 13%
- Population Healthy Nuclei (%) [12]: 12%
- Population Hoechst High Intensity Objects (%) [12]: 8%
- Population Membrane Permeable-Phenotype (%) [12]: 5%
- Population Mitochondria Different-Phenotype (%) [12]: 66%
- Population Mitotic Cells (%) [12]: 24%
- Population Normal (%) [12]: 91%
- Population Pyknosed Nuclei (%) [12]: 74%
- Population Tubulin-Different-Phenotype (%) [12]: 61%
- Total Cell Count [12]: 161

From ChEMBL document CHEMBL4689842, “EUbOPEN Chemogenomics Library wave 1” (2021)
